Here are results for 31 compounds from ChEMBL document CHEMBL4007508, “Discovery and Pre-Clinical Characterization of Third-Generation 4-H Heteroaryldihydropyrimidine (HAP) Analogues as Hepatitis B Virus (HBV) Capsid Inhibitors” (J Med Chem, 2017).

Values after ≈ are worked out from the molar mass of the structure shown.

One data set relates to Hepatitis B virus. Put plainly: Antiviral activity against HBV infected in human HepG2(2.2.15) cells assessed as decrease in HBV genome replication after 5 days by qPCR method. In kind it is functional, cell-based. The conditions noted are these: HepG2 2.2.15, 120 h. An outline of the steps: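 HepG2.2.15 cells (stable HBV genome, Hep G2-derived; DMEM-F12, 10% FBS, penicillin/streptomycin, 0.5 mg/mL G418) seeded 3 × 10^4/well, incubated overnight at 37 °C. Compounds serially half-log diluted in DMSO, then in medium; final DMSO 0.5%. HBV DNA extracted and quantified by qPCR.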
On the technique in general: Quantitative PCR measures a nucleic acid by following its amplification.

Data set [1] in a line: Cytotoxicity against HBV infected human HepDE19 cells assessed as decrease in cell viability after 5 days by CCK8 assay. In kind it is cell-based. The method in brief:
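Tetracycline-inducible HBV HepDE19 cells seeded 5 × 10^3/well and treated with compounds. After 5 days, viability read by CCK-8 (2 h, 37 °C; absorbance 450 and 630 nm).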
A general note: Tetrazolium assays rely on reduction of a dye to a coloured formazan, in cell work by metabolically active cells.

Data set [2] can be described thus: Selectivity index, ratio of CC50 for HBV infected human HepDE19 cells to EC50 for HBV infected in human HepG2(2.2.15) cells. An outline of the steps: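 Selectivity index calculated as CC50 (HepDE19, CCK-8 viability after 5 days) divided by EC50 (HBV DNA reduction in HepG2.2.15 cells, qPCR).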
The nature of data set [3]: Solubility of compound in phosphate buffer at pH 6.5 after one night incubation by HPLC-UV method. In kind it is physicochemical.

What is called EC50 is the concentration needed to bring the measured effect to its halfway point. What is called CC50 is the concentration that lowers cell viability or growth by half. A word on the solubility: it is how much of the substance goes into solution per volume. A lower solubility goes with little dissolved substance.

Consider `CC(C)OC(=O)C1=C(CN2CCOC[C@H]2C(=O)O)NC(c2nccs2)=N[C@H]1c1ccc(F)cc1Cl`, for which, in the data set with Hepatitis B virus, the EC50 is 17 nM. Also, in data set [1], the 50% cytotoxic concentration (CC50) at 120 h was 72000 nM. The “Ratio CC50/EC50” value in data set [2] is 4235.
The like results for `CCOC(=O)C1=C(CN2CCOC[C@H]2C(=O)O)NC(c2nccs2)=N[C@H]1c1ccc(C)cc1Cl` were, in that order, 3 nM, more than 100000 nM and more than 33333.
The like results for `CCOC(=O)C1=C(CN2CCOC[C@H]2C(=O)O)NC(c2nccs2)=N[C@H]1c1ccc(F)cc1` were, in that order, 15 nM, 62000 nM and 4133.
Consider `COC(=O)C1=C(CN2CCOC[C@H]2C(=O)O)NC(c2nccn2C)=N[C@H]1c1ccc(F)cc1Cl`, for which, in the data set with Hepatitis B virus, the EC50 worked out at 42 nM. For the same compound, the CC50 at 120 h in data set [1] was 82000 nM. Also, the “Ratio CC50/EC50” value in data set [2] is listed as 1952.
`COC(=O)C1=C(CN2CCOC[C@H]2C(N)=O)NC(c2nccs2)=N[C@H]1c1ccc(F)cc1Cl`: the concentration giving a half-maximal response (EC50) in the data set with Hepatitis B virus worked out at 3 nM. Besides, in data set [1], the CC50 at 120 h was more than 100000 nM. The “Ratio CC50/EC50” value in data set [2] was more than 33333. This compound also registered a solubility in data set [3] of 205 µg/mL (≈ 415 µM).
On to `COC(=O)C1=C(CN2CCO[C@H](C(C)C)[C@H]2C(=O)O)NC(c2nccs2)=N[C@H]1c1ccc(F)cc1Cl`, for which the half-maximal effective concentration (EC50) in the data set on Hepatitis B virus turned out to be 5 nM. In addition, the CC50 at 120 h in data set [1] amounted to 81000 nM. Besides, the “Ratio CC50/EC50” value in data set [2] is given as 16200.
Turning to `COC(=O)C1=C(CN2CCSCC2C(=O)O)NC(c2nccs2)=N[C@H]1c1ccc(F)cc1Cl` (single isomer, unassigned), in the data set with Hepatitis B virus, the EC50 is 38 nM. Moreover, in data set [1], the CC50 at 120 h was 60000 nM. Besides, in data set [2], the “Ratio CC50/EC50” value was found to be 1579. The solubility in data set [3] was 584 µg/mL (≈ 1140 µM).
On to `COC(=O)C1=C(C)NC(c2nccs2)=N[C@H]1c1ccc(F)cc1Cl`, for which the concentration giving a half-maximal response (EC50) in the data set with Hepatitis B virus was found to be 80 nM. In addition, the CC50 at 120 h in data set [1] is 83000 nM. Besides, in data set [2], the “Ratio CC50/EC50” value amounted to 1038. The solubility in data set [3] stood at 16 µg/mL (≈ 43.7 µM).
In the same order, the values of `COC(=O)C1=C(CN2CCOCC2CO)NC(c2nccs2)=N[C@H]1c1ccc(F)cc1Cl` (stereo not given in full) are 5 nM, 74000 nM, 14800 and 475 µg/mL (≈ 988 µM).
As for `COC(=O)C1=C(CN2CCOC[C@@]2(C)C(=O)O)NC(c2nccs2)=N[C@H]1c1ccc(F)cc1Cl`, in the data set on Hepatitis B virus, the EC50 was found to be 20 nM. The CC50 at 120 h in data set [1] was more than 100000 nM. In data set [3], this compound registered a solubility of 600 µg/mL (≈ 1180 µM).
On to `COC(=O)C1=C(CN2CCOC(C(=O)O)C2)NC(c2nccs2)=N[C@H]1c1ccc(F)cc1Cl` (stereo not given in full), for which the EC50 with Hepatitis B virus turned out to be 333 nM. Moreover, the 50% cytotoxic concentration (CC50) at 120 h in data set [1] is more than 100000 nM. In addition, the “Ratio CC50/EC50” value in data set [2] is given as more than 300. This compound also returned a solubility in data set [3] of more than 592 µg/mL.
For the compound `COC(=O)C1=C(CN2CCOC[C@@H]2C(=O)O)NC(c2nccs2)=N[C@H]1c1ccc(F)cc1Cl`, the half-maximal effective concentration (EC50) in the data set with Hepatitis B virus stood at 79 nM. The CC50 at 120 h in data set [1] is more than 100000 nM. In data set [2], the “Ratio CC50/EC50” value is more than 1266.
As to `COCCOC(=O)C1=C(CN2CCOC[C@H]2C(=O)O)NC(c2nccs2)=N[C@H]1c1ccc(F)cc1Cl`, in the data set with Hepatitis B virus, the half-maximal effective concentration (EC50) worked out at 190 nM. For the same compound, the CC50 at 120 h in data set [1] is more than 100000 nM. Moreover, in data set [2], the “Ratio CC50/EC50” value is on record as more than 526.
Turning to `CCCOC(=O)C1=C(CN2CCOC[C@H]2C(=O)O)NC(c2nccs2)=N[C@H]1c1ccc(F)cc1Cl`, in the data set with Hepatitis B virus, the EC50 was found to be 12 nM. Also, the 50% cytotoxic concentration (CC50) at 120 h in data set [1] was more than 100000 nM. Besides, the “Ratio CC50/EC50” value in data set [2] is more than 8333.
With `COC(=O)C1=C(CN2CCOC[C@H]2C(=O)O)NC(c2nccs2)=N[C@H]1c1ccc(F)c(F)c1Cl`, in the data set with Hepatitis B virus, the EC50 stood at 1 nM. Also, the CC50 at 120 h in data set [1] was more than 100000 nM. In data set [2], the “Ratio CC50/EC50” value was more than 100000.
In the same order, the values of `CCOC(=O)C1=C(CN2CCOC[C@H]2C(=O)O)NC(c2nccs2)=N[C@H]1c1ccc(F)c(F)c1Cl` are 0.6 nM, 29000 nM and 48333.
With `COC(=O)C1=C(CN2CCOC[C@H]2C(=O)O)NC(c2nccs2)=N[C@H]1c1cccc(F)c1Cl`, the concentration giving a half-maximal response (EC50) in the data set on Hepatitis B virus stood at 4 nM. Further, the CC50 at 120 h in data set [1] is more than 100000 nM. In addition, the “Ratio CC50/EC50” value in data set [2] was more than 25000.
As for `O=C(OCC(F)(F)F)C1=C(CN2CCOC[C@H]2C(=O)O)NC(c2nccs2)=N[C@H]1c1ccc(F)cc1Cl`, the EC50 in the data set with Hepatitis B virus was found to be 13 nM. In addition, the CC50 at 120 h in data set [1] amounted to 27000 nM. In addition, in data set [2], the “Ratio CC50/EC50” value stood at 2077.
Take `COC(=O)C1=C(CN2CCOC[C@H]2C(=O)O)NC(c2nccs2)=N[C@H]1c1ccc(F)cc1C`: the EC50 with Hepatitis B virus amounted to 8 nM. Moreover, in data set [1], the half-maximal cytotoxic concentration (CC50) at 120 h is more than 100000 nM. In addition, the “Ratio CC50/EC50” value in data set [2] is 12500.
`COC(=O)C1=C(CN2CCOC[C@H]2CNS(C)(=O)=O)NC(c2nccs2)=N[C@H]1c1ccc(F)cc1Cl`: in the data set with Hepatitis B virus, the EC50 came to 4 nM. The CC50 at 120 h in data set [1] came to 88000 nM. Besides, in data set [2], the “Ratio CC50/EC50” value is 22000. In data set [3], this compound gave a solubility of 48 µg/mL (≈ 86 µM).
For `COC(=O)C1=C(CN2CCOC[C@H]2C(=O)O)NC(c2nc(C)cs2)=N[C@H]1c1ccc(F)cc1Cl`, in the data set with Hepatitis B virus, the concentration giving a half-maximal response (EC50) amounted to 7 nM. For the same compound, in data set [1], the 50% cytotoxic concentration (CC50) at 120 h is more than 100000 nM. Moreover, the “Ratio CC50/EC50” value in data set [2] is more than 14826.
The like results for `CCOC(=O)C1=C(CN2CCOC[C@H]2C(=O)O)NC(c2nccs2)=N[C@H]1c1ccccc1Cl` were, in that order, 14 nM, more than 100000 nM and more than 7143.
For `COC(=O)C1=C(CN2CCOC[C@H]2CC(=O)O)NC(c2nccs2)=N[C@H]1c1ccc(F)cc1Cl`, in the data set on Hepatitis B virus, the EC50 came to 600 nM. The 50% cytotoxic concentration (CC50) at 120 h in data set [1] was more than 100000 nM. Moreover, in data set [2], the “Ratio CC50/EC50” value is reported as more than 167. In addition, the solubility in data set [3] was more than 638 µg/mL.
On to `CCOC(=O)C1=C(CN2CCOC[C@H]2C(=O)O)NC(c2nccs2)=N[C@H]1c1ccc(F)c(F)c1Br`, for which the EC50 with Hepatitis B virus stood at 0.7 nM. Further, the cytotoxic concentration (CC50) at 120 h in data set [1] was 51000 nM. The “Ratio CC50/EC50” value in data set [2] is 72857.
In the case of `COC(=O)C1=C(CN2CCOC[C@H]2CCC(=O)O)NC(c2nccs2)=N[C@H]1c1ccc(F)cc1Cl`, the EC50 with Hepatitis B virus is 150 nM. For the same compound, the CC50 at 120 h in data set [1] is more than 100000 nM. Moreover, the “Ratio CC50/EC50” value in data set [2] is given as more than 667. Further, in data set [3], the solubility is more than 697 µg/mL.
For `COC(=O)C1=C(CN2CCOC[C@H]2C(=O)O)NC(c2ncc(F)cc2F)=N[C@H]1c1ccc(F)cc1Cl`, the half-maximal effective concentration (EC50) in the data set with Hepatitis B virus stood at 8 nM. In data set [1], the CC50 at 120 h was 23000 nM. The “Ratio CC50/EC50” value in data set [2] turned out to be 2875.
In the same order, the values of `CCOC(=O)C1=C(CN2CCOC[C@H]2C(=O)O)NC(c2nccs2)=N[C@H]1c1ccc(F)cc1C` are 3 nM, more than 100000 nM and more than 33333.
In the case of `COC(=O)C1=C(CN2CCOC[C@H]2C(=O)O)NC(c2nccs2)=N[C@H]1c1ccc(C)cc1Cl`, in the data set on Hepatitis B virus, the EC50 came out at 11 nM. Besides, the CC50 at 120 h in data set [1] was more than 100000 nM. For the same compound, in data set [2], the “Ratio CC50/EC50” value is reported as more than 9091.
`COC(=O)C1=C(CN2CCOC[C@H]2C(=O)OC)NC(c2nccs2)=N[C@H]1c1ccc(F)cc1Cl`: the EC50 in the data set with Hepatitis B virus stood at 4 nM. In data set [3], the solubility was less than 1 µg/mL.
Turning to `COC(=O)C1=C(CN2CCOC[C@H]2C(=O)O)NC(c2nccs2)=N[C@H]1c1ccc(F)c(F)c1Br`, in the data set on Hepatitis B virus, the EC50 was 1 nM. Besides, in data set [1], the CC50 at 120 h amounted to 80000 nM. Moreover, the “Ratio CC50/EC50” value in data set [2] amounted to 80000.
As for `COC(=O)C1=C(CN2CCOC[C@H]2C(=O)O)NC(c2ncoc2C)=N[C@H]1c1ccc(F)cc1Cl`, in the data set with Hepatitis B virus, the EC50 turned out to be 14 nM. The CC50 at 120 h in data set [1] was more than 100000 nM. For the same compound, in data set [2], the “Ratio CC50/EC50” value is listed as more than 7143.
